# Results from ChEMBL document CHEMBL1145447, “Synthetic studies of neoclerodane diterpenes from Salvia divinorum: preparation and opioid receptor activity of salvinicin analogues” (J Med Chem, 2007).
# Calls of active or inactive are those of the source. No cut-off for these calls is given here.
# Key:
# [1] = target: T1, Mu-type opioid receptor (Homo sapiens, UniProt P35372); experiment: Displacement of [125I]IOXY from human mu opioid receptor expressed in CHO cells; type: cell-based
# Summary of the method: (§1)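 Membranes from CHO cells stably transfected with the respective human opioid receptor cDNA (hMOR-, hDOR-, hKOR-CHO). Incubation in 50 mM Tris-HCl pH 7.4 with bacitracin, bestatin, leupeptin and chymostatin. Nonspecific binding is defined with 10 µM naloxone. Ki is the mean ± SD of at least two independent determinations.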
# [2] = target: T2, Delta-type opioid receptor (Homo sapiens, UniProt P41143); experiment: Displacement of [125I]IOXY from human delta opioid receptor expressed in CHO cells; type: cell-based
# Summary of the method: as §1, with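 “hKOR-CHO). Radioligand [125I]IOXY (SA 2200 Ci/mmol) labels µ, δ and κ sites.” for “hKOR-CHO).”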
# [3] = target: Opioid receptors; delta & kappa (Homo sapiens) (UniProt P41145+P41143); experiment: Selectivity for kappa opioid receptor over delta opioid receptor; type: protein assay
# [4] = target: T3, Kappa-type opioid receptor (Homo sapiens, UniProt P41145); experiment: Displacement of [125I]IOXY from human kappa opioid receptor expressed in CHO cells; type: cell-based; summary of the method: as §1
# [5] = target: Opioid receptors; mu & kappa (Homo sapiens) (UniProt P41145+P35372); experiment: Selectivity for kappa opioid receptor over mu opioid receptor; type: protein assay
# [6] = target: T2, Delta-type opioid receptor; experiment: Antagonist activity at human delta opioid receptor expressed in CHO cells by [35S]GTP-gamma-S binding assay; type: functional, cell-based
# Summary of the method: (§2)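 Antagonism is measured in a [35S]GTP-γ-S binding assay in CHO cells stably transfected with human δ, κ or µ opioid receptor cDNA. Result is given as Ke, the mean ± SD of at least two independent determinations. Test compounds come from 10 mM stocks in 100% DMSO + 10 mM 2-mercaptoethanol, stored at -80 °C. They are diluted in buffer containing 1 mg/mL BSA.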
# [7] = target: T1, Mu-type opioid receptor; experiment: Antagonist activity at human mu opioid receptor expressed in CHO cells by [35S]GTP-gamma-S binding assay; type: functional, cell-based; summary of the method: as §2
# [8] = target: T3, Kappa-type opioid receptor; experiment: Antagonist activity at human kappa opioid receptor expressed in CHO cells by [35S]GTP-gamma-S binding assay; type: functional, cell-based; summary of the method: as §2
# [9] = target: T3, Kappa-type opioid receptor; experiment: Activity at human kappa opioid receptor expressed in CHO cells by [35S]GTP-gamma-S binding assay relative to U69593; type: functional, cell-based
# Summary of the method: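 [35S]GTP-γ-S binding in hKOR-CHO cells (stably transfected human receptor). Emax is the percent stimulation relative to the maximal stimulation by U69,593 run in parallel. EC50 and Emax are the mean ± SE of at least three independent experiments. Emax is compared with U69,593 by one-way ANOVA with Dunnett's test. Drug dilutions are made in buffer with 1 mg/mL BSA, from 10 mM DMSO/2-mercaptoethanol stocks.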
# T3 sequence (P41145 whole entry): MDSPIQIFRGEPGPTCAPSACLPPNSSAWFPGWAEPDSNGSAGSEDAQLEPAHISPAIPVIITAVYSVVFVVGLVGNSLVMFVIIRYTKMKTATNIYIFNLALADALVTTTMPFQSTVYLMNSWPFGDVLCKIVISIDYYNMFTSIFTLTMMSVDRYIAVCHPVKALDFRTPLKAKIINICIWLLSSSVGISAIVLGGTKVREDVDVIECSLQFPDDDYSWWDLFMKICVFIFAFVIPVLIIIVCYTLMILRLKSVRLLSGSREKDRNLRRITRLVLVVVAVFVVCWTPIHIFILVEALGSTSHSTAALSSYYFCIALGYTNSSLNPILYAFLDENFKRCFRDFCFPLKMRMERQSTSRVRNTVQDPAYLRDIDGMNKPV
# T1 sequence (P35372 whole entry): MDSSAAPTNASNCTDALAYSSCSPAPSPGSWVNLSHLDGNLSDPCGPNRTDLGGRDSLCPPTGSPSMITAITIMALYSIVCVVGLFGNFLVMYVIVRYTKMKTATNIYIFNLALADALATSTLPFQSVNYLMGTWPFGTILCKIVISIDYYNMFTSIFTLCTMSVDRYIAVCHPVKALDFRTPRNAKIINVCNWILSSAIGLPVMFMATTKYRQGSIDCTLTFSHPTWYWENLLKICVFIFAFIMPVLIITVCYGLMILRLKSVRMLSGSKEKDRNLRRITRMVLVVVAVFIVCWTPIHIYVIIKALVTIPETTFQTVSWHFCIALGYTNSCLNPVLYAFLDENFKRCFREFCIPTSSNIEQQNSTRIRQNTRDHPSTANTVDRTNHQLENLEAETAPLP
# Chain of Opioid receptors; mu & kappa (Homo sapiens) (P35372 whole entry, looked up): as the sequence (P35372 whole entry) above
# Chain of Opioid receptors; mu & kappa (Homo sapiens) (P41145 whole entry, looked up): as the sequence (P41145 whole entry) above
# Chain of Opioid receptors; delta & kappa (Homo sapiens) (P41143 whole entry, looked up): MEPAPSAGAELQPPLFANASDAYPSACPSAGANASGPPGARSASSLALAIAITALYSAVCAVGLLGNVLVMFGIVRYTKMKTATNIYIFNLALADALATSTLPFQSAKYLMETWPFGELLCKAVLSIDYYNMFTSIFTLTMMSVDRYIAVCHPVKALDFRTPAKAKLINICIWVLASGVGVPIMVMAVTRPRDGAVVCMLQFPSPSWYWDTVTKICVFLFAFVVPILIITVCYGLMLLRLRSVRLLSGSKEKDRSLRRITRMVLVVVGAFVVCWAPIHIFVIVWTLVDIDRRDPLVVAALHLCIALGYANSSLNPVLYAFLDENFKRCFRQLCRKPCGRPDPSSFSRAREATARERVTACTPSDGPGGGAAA
# Chain of Opioid receptors; delta & kappa (Homo sapiens) (P41145 whole entry, looked up): as the sequence (P41145 whole entry) above
# T2 sequence (P41143 whole entry): as the sequence (P41143 whole entry, looked up) above
smiles,measurement,setting,value
COC(=O)[C@@H]1C[C@H](OC(C)=O)C(=O)[C@@H]2[C@@](C)(CCC3CCOC3)[C@H](C(=O)O)CC[C@]21C (some centres not stated),Ki,[1],> 10 µM
same,Ki,[2],> 10 µM
same,Ratio Ki,[3],> 10
same,Ki,[4],0.91 µM
same,Ratio Ki,[5],> 10
COC(=O)[C@@H]1C[C@H](OC(C)=O)C(=O)[C@H]2[C@@]1(C)CC[C@H]1C(=O)O[C@H](c3nc(C)no3)C[C@]21C,Ki,[1],> 10 µM
same,Ki,[2],> 10 µM
same,Activity,[6],inactive
same,Ki,[7],0.43 µM
same,Ratio Ki,[3],> 170
same,Ke,[8],360 nM
same,Ki,[4],0.056 µM
same,Ratio Ki,[5],> 170
COC(=O)[C@@H]1C[C@H](O)C(=O)[C@H]2[C@@]1(C)CC[C@H]1C(=O)O[C@H](c3ccoc3)C[C@]21C [SALVINORIN B],Ki,[1],> 10 µM
same,Ki,[2],> 10 µM
COC(=O)[C@@H]1C[C@H](OC(C)=O)C(=O)[C@@H]2[C@@]3(C)C[C@@H]([C@]4(O)[C@@H](OC)O[C@@H](OC)[C@H]4O)CC(=O)[C@@H]3CC[C@]21C [SALVINICIN B],Ki,[1],> 10 µM
same,Ki,[2],> 10 µM
same,Ratio Ki,[3],1.4
same,Ki,[4],7.02 µM
same,Ratio Ki,[5],1.4
COC(=O)[C@@H]1C[C@H](OC(C)=O)C(=O)[C@H]2[C@@]1(C)CC[C@H]1C(=O)O[C@H](C3=CC(OC)OC3OC)C[C@]21C (some centres not stated),Ki,[1],> 10 µM
same,Ki,[2],> 10 µM
same,Ratio Ki,[3],> 20
same,Ki,[4],0.44 µM
same,Ratio Ki,[5],> 20
COC(=O)[C@@H]1C[C@H](OC(C)=O)C(=O)[C@H]2[C@@]1(C)CC[C@H]1C(=O)O[C@H]([C@]3(O)[C@H](OC)O[C@H](OC)[C@H]3O)C[C@]21C [SALVINICIN A],Ki,[1],> 10 µM
same,Ki,[2],> 10 µM
same,Ratio Ki,[3],> 26
same,Ki,[4],0.39 µM
same,Ratio Ki,[5],> 26
COC(=O)[C@@H]1C[C@H](OC(C)=O)C(=O)[C@H]2[C@@]1(C)CC[C@H]1C(=O)O[C@H](C3=C[C@@H](OC)O[C@@H]3OC)C[C@]21C,Ki,[1],3.19 µM
same,Ki,[2],> 10 µM
same,Ke,[6],3.28 µM
same,Ki,[7],2.32 µM
same,Ratio Ki,[3],> 23
same,Ke,[8],9700 nM
same,Ki,[4],0.42 µM
same,Ratio Ki,[5],8
COC(=O)[C@@H]1C[C@H](OC(C)=O)C(=O)[C@H]2[C@@]1(C)CC[C@H]1C(=O)O[C@H](C3CCOC3)C[C@]21C (some centres not stated),Ki,[2],> 10 µM
same,Ki,[4],0.014 µM
COC(=O)[C@@H]1C[C@H](OC(C)=O)C(=O)[C@H]2[C@@]1(C)CC[C@H]1C(=O)O[C@H]([C@@H]3C[C@@H](OC)O[C@H]3OC)C[C@]21C,Ki,[1],> 10 µM
same,Ki,[2],> 10 µM
same,Activity,[6],inactive
same,Activity,[7],inactive
same,Ratio Ki,[3],> 80
same,Activity,[8],inactive
same,Ki,[4],0.125 µM
same,Ratio Ki,[5],> 80
COC(=O)[C@@H]1C[C@H](OC(C)=O)C(=O)[C@H]2[C@@]1(C)CC[C@H]1C(=O)O[C@H]([C@@H]3C[C@@H](OC)O[C@@H]3OC)C[C@]21C,Ki,[1],> 10 µM
same,Ki,[2],> 10 µM
same,Ke,[6],> 10 µM
same,Ki,[7],1.37 µM
same,Ratio Ki,[3],> 400
same,EC50,[8],2.35 µM
same,Ki,[4],0.025 µM
same,Ratio Ki,[5],> 400
same,Emax,[9],95%
COC(=O)[C@@H]1C[C@H](OC(C)=O)C(=O)[C@H]2[C@@]1(C)CC[C@H]1C(=O)O[C@H](C3CC(OC)OC3OC)C[C@]21C (some centres not stated),Ki,[1],4.81 µM
same,Ki,[2],> 10 µM
same,Ratio Ki,[3],> 250
same,Ki,[4],0.04 µM
same,Ratio Ki,[5],120
COC(=O)[C@@H]1C[C@H](OC(C)=O)C(=O)[C@H]2[C@@]1(C)CC[C@H]1C(=O)O[C@H](C3=CC(=O)OC3O)C[C@]21C (some centres not stated),Ke,[6],2.83 µM
same,Ke,[7],760 nM
same,Ke,[8],440 nM
COC(=O)[C@@H]1C[C@H](OC(C)=O)C(=O)[C@H]2[C@@]1(C)CC[C@H]1C(=O)O[C@H]([C@@H]3CCOC3)C[C@]21C,Ki,[1],9.79 µM
same,Ki,[2],> 10 µM
same,Activity,[6],inactive
same,Activity,[7],inactive
same,EC50,[8],0.75 µM
same,Ki,[4],0.0037 µM
same,Emax,[9],81%
COC(=O)[C@@H]1C[C@H](OC(C)=O)C(=O)[C@@H]2[C@@]3(C)C[C@@H](c4nc(C)no4)OC(=O)[C@H]3CC[C@]21C,Ki,[1],> 10 µM
same,Ki,[2],> 10 µM
same,Ke,[6],4.23 µM
same,Ki,[7],1.53 µM
same,Ratio Ki,[3],> 10
same,Ke,[8],5680 nM
same,Ki,[4],0.99 µM
same,Ratio Ki,[5],> 10
COC(=O)[C@@H]1C[C@H](OC(C)=O)C(=O)[C@H]2[C@@]1(C)CC[C@H]1C(=O)O[C@H](C3=C[C@@H](OC)O[C@H]3OC)C[C@]21C,Ki,[1],3.74 µM
same,Ki,[2],> 10 µM
same,Ke,[6],1.28 µM
same,Ki,[7],2.93 µM
same,Ratio Ki,[3],> 55
same,Ke,[8],2370 nM
same,Ki,[4],0.18 µM
same,Ratio Ki,[5],21
COC(=O)[C@@H]1C[C@H](OC(C)=O)C(=O)[C@H]2[C@@]1(C)CC[C@H]1C(=O)O[C@H](c3ccoc3Br)C[C@]21C,Ki,[1],1.45 µM
same,Ki,[2],7.62 µM
same,Emax,[9],104%
COC(=O)[C@@H]1C[C@H](OC(C)=O)C(=O)[C@H]2[C@@]1(C)CC[C@H]1C(=O)O[C@H](C3=NCCO3)C[C@]21C,Ki,[1],> 10 µM
same,Ki,[2],> 10 µM
same,Ratio Ki,[3],> 30
same,Ki,[4],0.3 µM
same,Ratio Ki,[5],> 30
COC(=O)[C@@H]1C[C@H](OC(C)=O)C(=O)[C@H]2[C@@]1(C)CC[C@H]1C(=O)OCC[C@]21C,Ki,[1],> 10 µM
same,Ki,[2],> 10 µM
same,Ratio Ki,[3],> 3
same,Ki,[4],3.4 µM
same,Ratio Ki,[5],> 3
COC(=O)[C@@H]1C[C@H](OC(C)=O)C(=O)[C@H]2[C@@]1(C)CC[C@H]1C(=O)OC([C@]3(O)[C@@H](OC)O[C@@H](OC)[C@H]3OC(C)=O)C[C@]21C (some centres not stated),Ki,[1],> 10 µM
same,Ki,[2],> 10 µM
same,Ki,[4],> 10 µM
COC(=O)[C@@H]1C[C@H](OC(C)=O)C(=O)[C@H]2[C@@]1(C)CC[C@H]1C(=O)OC([C@]3(O)[C@H](OC)O[C@H](OC)[C@H]3OC(C)=O)C[C@]21C (some centres not stated),Ki,[1],> 10 µM
same,Ki,[2],> 10 µM
same,Ki,[4],> 10 µM
